Measurements: PMC8144927 (Virology, 2021)

Target: angiotensin-converting enzyme 2 (ACE2) (Homo sapiens, UniProt Q9BYF1)
Experiment: SPR
Assay type: binding
Method in brief: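 Nitrilotriacetic acid (NTA) sensor chip surface primed and charged with Ni2+ by sequential injection of 200 mM imidazole and 40 mM NiCl2. His6-tagged ACE2 protein at 20 μg/mL captured on the chip, with test compound as analyte. Supporting ACE2h cell membrane chromatography: 10.0 mm × 2.0 mm column, 37 °C, 0.2 mL/min, 2 mM phosphate-buffered saline (pH 7.4), detection at 284 nm.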

Chain of angiotensin-converting enzyme 2 (ACE2) (Q9BYF1 18-805): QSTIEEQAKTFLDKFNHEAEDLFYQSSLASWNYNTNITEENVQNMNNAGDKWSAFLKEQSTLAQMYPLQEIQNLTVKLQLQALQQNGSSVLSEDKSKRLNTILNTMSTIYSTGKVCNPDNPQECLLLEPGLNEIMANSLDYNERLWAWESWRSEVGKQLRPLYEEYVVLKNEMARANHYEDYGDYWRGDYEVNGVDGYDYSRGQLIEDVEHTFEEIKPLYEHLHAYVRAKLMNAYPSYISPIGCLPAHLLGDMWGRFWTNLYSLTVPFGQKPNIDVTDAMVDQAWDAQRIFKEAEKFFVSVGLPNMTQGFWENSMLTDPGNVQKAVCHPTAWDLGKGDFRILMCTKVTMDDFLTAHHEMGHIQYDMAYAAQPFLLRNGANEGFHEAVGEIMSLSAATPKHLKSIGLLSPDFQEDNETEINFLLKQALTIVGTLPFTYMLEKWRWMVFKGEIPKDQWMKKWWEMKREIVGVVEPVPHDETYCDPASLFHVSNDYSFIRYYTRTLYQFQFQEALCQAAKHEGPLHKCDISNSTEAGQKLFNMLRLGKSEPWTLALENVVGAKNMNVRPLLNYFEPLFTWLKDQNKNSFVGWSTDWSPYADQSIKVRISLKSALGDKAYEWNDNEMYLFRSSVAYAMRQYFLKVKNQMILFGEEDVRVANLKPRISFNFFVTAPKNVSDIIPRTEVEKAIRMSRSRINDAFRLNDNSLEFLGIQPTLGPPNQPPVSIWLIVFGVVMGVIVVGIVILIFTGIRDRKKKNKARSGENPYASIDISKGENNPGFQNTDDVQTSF

CN1CCCC(n2nc(Cc3ccc(Cl)cc3)c3ccccc3c2=O)CC1 (stereo not shown) [azelastine]
Kd: 258 nM
